# Molecular target: Integrin alpha-IIb/beta-3 (Homo sapiens, UniProt P08514+P05106)
# Assay: Inhibition of aggregation of human gel-purified platelets (GPIIbIIIa GPP)
# Procedure, shortened: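 Human platelets from healthy-volunteer platelet-rich plasma were gel-purified on sepharose and used at 2×10^8 platelets/mL with 1 mM CaCl2 and 1 mg/mL fibrinogen. Aggregation was measured with or without compound at several concentrations and IC50 calculated. Values are single determinations.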
# Sequence of Integrin alpha-IIb/beta-3 (P05106 27-788 limits assumed): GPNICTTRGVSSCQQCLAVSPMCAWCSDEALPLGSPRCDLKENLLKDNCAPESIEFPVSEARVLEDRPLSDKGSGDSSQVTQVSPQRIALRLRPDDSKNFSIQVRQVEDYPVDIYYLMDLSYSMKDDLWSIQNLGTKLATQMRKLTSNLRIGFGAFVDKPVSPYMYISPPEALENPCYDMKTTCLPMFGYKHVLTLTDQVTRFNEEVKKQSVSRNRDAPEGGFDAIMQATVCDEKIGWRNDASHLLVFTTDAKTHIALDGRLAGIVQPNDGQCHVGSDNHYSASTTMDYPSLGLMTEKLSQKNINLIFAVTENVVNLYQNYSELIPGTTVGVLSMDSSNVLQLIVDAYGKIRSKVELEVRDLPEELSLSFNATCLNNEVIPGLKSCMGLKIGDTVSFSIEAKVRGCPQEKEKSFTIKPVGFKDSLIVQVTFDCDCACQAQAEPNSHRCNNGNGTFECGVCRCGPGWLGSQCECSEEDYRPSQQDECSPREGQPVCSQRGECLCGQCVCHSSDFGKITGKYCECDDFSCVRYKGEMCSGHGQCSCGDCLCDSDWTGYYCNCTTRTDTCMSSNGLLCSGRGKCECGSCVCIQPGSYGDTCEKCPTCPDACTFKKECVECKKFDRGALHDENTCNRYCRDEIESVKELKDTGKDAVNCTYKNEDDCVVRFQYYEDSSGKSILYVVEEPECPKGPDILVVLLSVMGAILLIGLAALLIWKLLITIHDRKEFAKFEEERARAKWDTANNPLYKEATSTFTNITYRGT
# Sequence of Integrin alpha-IIb/beta-3 (P08514 32-887 limits assumed): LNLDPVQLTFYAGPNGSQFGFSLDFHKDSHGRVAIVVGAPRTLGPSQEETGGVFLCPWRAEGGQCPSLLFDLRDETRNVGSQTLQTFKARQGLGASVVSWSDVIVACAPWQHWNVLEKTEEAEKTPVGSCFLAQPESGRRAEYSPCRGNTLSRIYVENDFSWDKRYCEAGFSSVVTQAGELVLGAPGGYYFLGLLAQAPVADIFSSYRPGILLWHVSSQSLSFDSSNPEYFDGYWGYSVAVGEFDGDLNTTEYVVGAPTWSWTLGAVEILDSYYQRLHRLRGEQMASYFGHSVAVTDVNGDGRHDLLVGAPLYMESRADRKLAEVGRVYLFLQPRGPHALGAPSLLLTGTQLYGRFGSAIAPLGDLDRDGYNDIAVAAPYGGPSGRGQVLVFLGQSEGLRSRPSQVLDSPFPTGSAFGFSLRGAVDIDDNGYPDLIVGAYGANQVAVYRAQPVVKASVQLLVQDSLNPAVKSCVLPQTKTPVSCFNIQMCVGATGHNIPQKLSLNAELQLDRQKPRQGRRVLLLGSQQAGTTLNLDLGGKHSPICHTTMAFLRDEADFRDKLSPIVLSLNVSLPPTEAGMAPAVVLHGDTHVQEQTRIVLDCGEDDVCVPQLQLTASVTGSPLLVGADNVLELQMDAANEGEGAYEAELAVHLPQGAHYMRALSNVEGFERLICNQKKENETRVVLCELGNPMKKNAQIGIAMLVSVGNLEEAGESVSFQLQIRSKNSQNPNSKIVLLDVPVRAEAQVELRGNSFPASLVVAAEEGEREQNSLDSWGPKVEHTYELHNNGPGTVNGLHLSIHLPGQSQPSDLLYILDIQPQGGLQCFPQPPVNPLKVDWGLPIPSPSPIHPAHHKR
# Sequence of Integrin alpha-IIb/beta-3 (P08514 891-1039 limits assumed): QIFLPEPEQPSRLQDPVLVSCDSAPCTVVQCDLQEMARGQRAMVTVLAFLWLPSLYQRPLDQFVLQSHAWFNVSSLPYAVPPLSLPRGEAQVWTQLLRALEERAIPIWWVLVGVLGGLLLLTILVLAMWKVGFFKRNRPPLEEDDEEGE
row,IC50 [nM],SMILES
1,34,O=C(NC[C@H](NS(=O)(=O)c1ccccc1)C(=O)O)c1ccc2c(cnn2CCCNc2ncc[nH]2)c1 [2-Benzenesulfonylamino-3-({1-[3-(1H-imidazol-2-ylamino)-propyl]-1H-indazole-5-carbonyl}-amino)-propionic acid]
2,4000,"Cc1cc(C)c(S(=O)(=O)N[C@@H](CNC(=O)c2ccc3c(cnn3CCC(=O)Nc3ncc[nH]3)c2)C(=O)O)c(C)c1 [3-({1-[2-(1H-Imidazol-2-ylcarbamoyl)-ethyl]-1H-indazole-5-carbonyl}-amino)-2-(2,4,6-trimethyl-benzenesulfonylamino)-propionic acid]"
3,1000,O=C(N[C@@H](CNC(=O)c1ccc2c(cnn2CCCNc2ncc[nH]2)c1)C(=O)O)OCc1ccccc1 [2-Benzyloxycarbonylamino-3-({1-[3-(1H-imidazol-2-ylamino)-propyl]-1H-indazole-5-carbonyl}-amino)-propionic acid]
4,410,COc1ccc(S(=O)(=O)N[C@@H](CNC(=O)c2ccc3c(cnn3CCCNc3ncc[nH]3)c2)C(=O)O)cc1 [3-({1-[3-(1H-Imidazol-2-ylamino)-propyl]-1H-indazole-5-carbonyl}-amino)-2-(4-methoxy-benzenesulfonylamino)-propionic acid]
5,8100,O=C(NC[C@H](NS(=O)(=O)NCc1ccccc1)C(=O)O)c1ccc2c(cnn2CCCNc2ccccn2)c1 [3-[1-[3-(N-Pyridin-2ylamino)propyl]indazol-5-ylcarbonylamino]-2(S)-(phenylmethylaminosulfonylamino) propionic acid]
6,74,"Cc1cccc(C)c1S(=O)(=O)N[C@@H](CNC(=O)c1ccc2c(cnn2CCCNc2ncc[nH]2)c1)C(=O)O [2-(2,6-Dimethyl-benzenesulfonylamino)-3-({1-[3-(1H-imidazol-2-ylamino)-propyl]-1H-indazole-5-carbonyl}-amino)-propionic acid]"
7,39,O=C(NC[C@H](NS(=O)(=O)c1cccc2ccccc12)C(=O)O)c1ccc2c(cnn2CCCNc2ncc[nH]2)c1 [3-({1-[3-(1H-Imidazol-2-ylamino)-propyl]-1H-indazole-5-carbonyl}-amino)-2-(naphthalene-1-sulfonylamino)-propionic acid]
8,220,"Cc1cc(C)c(S(=O)(=O)N[C@@H](CNC(=O)c2ccc3c(cnn3CCCNc3ccccn3)c2)C(=O)O)c(C)c1 [3-({1-[3-(Pyridin-2-ylamino)-propyl]-1H-indazole-5-carbonyl}-amino)-2-(2,4,6-trimethyl-benzenesulfonylamino)-propionic acid]"
9,> 10000,O=C(N[C@@H](CNC(=O)c1ccc2c(cnn2CCCNc2ccccn2)c1)C(=O)O)OCc1ccccc1 [2-Benzyloxycarbonylamino-3-({1-[3-(pyridin-2-ylamino)-propyl]-1H-indazole-5-carbonyl}-amino)-propionic acid]
10,21,"Cc1cc(C)c(S(=O)(=O)N[C@@H](CNC(=O)c2ccc3c(cnn3CCCNc3ncc[nH]3)c2)C(=O)O)c(C)c1 [3-({1-[3-(1H-Imidazol-2-ylamino)-propyl]-1H-indazole-5-carbonyl}-amino)-2-(2,4,6-trimethyl-benzenesulfonylamino)-propionic acid]"
11,7800,O=C(NC[C@H](NS(=O)(=O)Nc1ccccc1)C(=O)O)c1ccc2c(cnn2CCCNc2ccccn2)c1 [3-[1-[3-(N-Pyridin-2ylamino)propyl]indazol-5-ylcarbonylamino]-2(S)-(phenylaminosulfonylamino) propionic acid]
12,790,"O=C(NC[C@H](NS(=O)(=O)c1ccc(Cl)c(Cl)c1)C(=O)O)c1ccc2c(cnn2CCCNc2ncc[nH]2)c1 [2-(3,4-Dichloro-benzenesulfonylamino)-3-({1-[3-(1H-imidazol-2-ylamino)-propyl]-1H-indazole-5-carbonyl}-amino)-propionic acid]"
13,41000,"Cc1cc(C)c(S(=O)(=O)N[C@@H](CC(=O)Nc2ccc3c(cnn3CCCNc3ccccn3)c2)C(=O)O)c(C)c1 [N-{1-[3-(Pyridin-2-ylamino)-propyl]-1H-indazol-5-yl}-2-(2,4,6-trimethyl-benzenesulfonylamino)-succinamic acid]"
14,400,CC(=O)Nc1ccc(S(=O)(=O)N[C@@H](CNC(=O)c2ccc3c(cnn3CCCNc3ncc[nH]3)c2)C(=O)O)cc1 [2-(4-Acetylamino-benzenesulfonylamino)-3-({1-[3-(1H-imidazol-2-ylamino)-propyl]-1H-indazole-5-carbonyl}-amino)-propionic acid]
15,12,"O=C(NC[C@H](NS(=O)(=O)c1c(Cl)cccc1Cl)C(=O)O)c1ccc2c(cnn2CCCNc2ncc[nH]2)c1 [2-(2,6-Dichloro-benzenesulfonylamino)-3-({1-[3-(1H-imidazol-2-ylamino)-propyl]-1H-indazole-5-carbonyl}-amino)-propionic acid]"
16,74,"Cc1cc(-c2ccccc2)cc(C)c1S(=O)(=O)N[C@@H](CNC(=O)c1ccc2c(cnn2CCCNc2ncc[nH]2)c1)C(=O)O [2-(3,5-Dimethyl-biphenyl-4-sulfonylamino)-3-({1-[3-(1H-imidazol-2-ylamino)-propyl]-1H-indazole-5-carbonyl}-amino)-propionic acid]"
17,9000,CCCCS(=O)(=O)N[C@@H](CNC(=O)c1ccc2c(cnn2CCCNc2ccccn2)c1)C(=O)O [2-(Butane-1-sulfonylamino)-3-({1-[3-(pyridin-2-ylamino)-propyl]-1H-indazole-5-carbonyl}-amino)-propionic acid]
18,2000,CC(C)(C)c1ccc(S(=O)(=O)N[C@@H](CNC(=O)c2ccc3c(cnn3CCCNc3ncc[nH]3)c2)C(=O)O)cc1 [2-(4-tert-Butyl-benzenesulfonylamino)-3-({1-[3-(1H-imidazol-2-ylamino)-propyl]-1H-indazole-5-carbonyl}-amino)-propionic acid]
19,36000,"Cc1cc(C)c(NS(=O)(=O)N[C@@H](CNC(=O)c2ccc3c(cnn3CCCNc3ccccn3)c2)C(=O)O)c(C)c1 [3-[1-[3-(N-Pyridin-2ylamino)propyl]indazol-5-ylcarbonylamino]-2(S)-(2,4,6-trimethylphenylaminosulfonylamino) propionic acid]"
20,81,O=C(NC[C@H](NS(=O)(=O)c1ccc2ccccc2c1)C(=O)O)c1ccc2c(cnn2CCCNc2ncc[nH]2)c1 [3-({1-[3-(1H-Imidazol-2-ylamino)-propyl]-1H-indazole-5-carbonyl}-amino)-2-(naphthalene-2-sulfonylamino)-propionic acid]
21,290,O=C(NC[C@H](NS(=O)(=O)c1ccccc1)C(=O)O)c1ccc2c(cnn2CCCNc2ccccn2)c1 [2-Benzenesulfonylamino-3-({1-[3-(pyridin-2-ylamino)-propyl]-1H-indazole-5-carbonyl}-amino)-propionic acid]
22,4400,O=C(NC[C@H](NS(=O)(=O)c1ccc(C(F)(F)F)cc1)C(=O)O)c1ccc2c(cnn2CCCNc2ncc[nH]2)c1 [3-({1-[3-(1H-Imidazol-2-ylamino)-propyl]-1H-indazole-5-carbonyl}-amino)-2-(4-trifluoromethyl-benzenesulfonylamino)-propionic acid]
23,130,O=C(NC[C@H](NS(=O)(=O)c1ccc(-c2ccccc2)cc1)C(=O)O)c1ccc2c(cnn2CCCNc2ncc[nH]2)c1 [2-(Biphenyl-4-sulfonylamino)-3-({1-[3-(1H-imidazol-2-ylamino)-propyl]-1H-indazole-5-carbonyl}-amino)-propionic acid]
24,66,"Cc1cc(C)c(S(=O)(=O)N[C@@H](CNC(=O)c2ccc3c(cnn3CCCNC3=NCCCN3)c2)C(=O)O)c(C)c1 [3-({1-[3-(1,4,5,6-Tetrahydro-pyrimidin-2-ylamino)-propyl]-1H-indazole-5-carbonyl}-amino)-2-(2,4,6-trimethyl-benzenesulfonylamino)-propionic acid]"
25,57,"Cc1cc(C)c(S(=O)(=O)N[C@@H](CNC(=O)c2ccc3c(cnn3CCCNC3=NCCN3)c2)C(=O)O)c(C)c1 [3-({1-[3-(4,5-Dihydro-1H-imidazol-2-ylamino)-propyl]-1H-indazole-5-carbonyl}-amino)-2-(2,4,6-trimethyl-benzenesulfonylamino)-propionic acid]"
26,5000,Cc1cc(C)c(S(=O)(=O)N[C@H](CNC(=O)c2ccc3c(cnn3CCCNc3ncc[nH]3)c2)C(=O)O)c(C)c1
27,83,Cc1ccc(S(=O)(=O)N[C@@H](CNC(=O)c2ccc3c(cnn3CCCNc3ncc[nH]3)c2)C(=O)O)cc1 [3-({1-[3-(1H-Imidazol-2-ylamino)-propyl]-1H-indazole-5-carbonyl}-amino)-2-(toluene-4-sulfonylamino)-propionic acid]
28,260,O=C(NC[C@H](NS(=O)(=O)c1ccc(Cl)cc1)C(=O)O)c1ccc2c(cnn2CCCNc2ncc[nH]2)c1 [2-(4-Chloro-benzenesulfonylamino)-3-({1-[3-(1H-imidazol-2-ylamino)-propyl]-1H-indazole-5-carbonyl}-amino)-propionic acid]

row,SMILES,IC50 [nM]
1,CC(C)COC(=O)N[C@@H](CNC(=O)c1ccc2c(cnn2CCCNc2ccccn2)c1)C(=O)O [2-Isobutoxycarbonylamino-3-({1-[3-(pyridin-2-ylamino)-propyl]-1H-indazole-5-carbonyl}-amino)-propionic acid],25000
